From ChEMBL document CHEMBL5356951, “Semisynthetic polymyxins with potent antibacterial activity and reduced kidney cell toxicity” (RSC Med Chem, 2023) come the findings set out here.

Common to all, as to format: functional
Assay [1] has as its system Escherichia coli. Briefly: Antibacterial activity against Escherichia coli ATCC 25922 assessed as bacterial growth inhibition by broth microdilution assay. The gist of the method: (§1)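 Broth microdilution. Bacteria from glycerol stocks were grown overnight on blood agar at 37 °C, then colonies were suspended in TSB and grown to OD600 0.5. Compounds were dissolved in DMSO at 6.4 mg mL−1 (stock) and serially diluted in CAMHB (Mg2+ 12.5, Ca2+ 20 μg mL−1) in polypropylene plates. Inoculum was 10^6 CFU mL−1 final, incubated at 37 °C. MIC = lowest concentration without visible growth; values consistent across at least triplicate experiments.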

Assay [2] concerns Escherichia coli. Briefly: Antibacterial activity against Escherichia coli 1313 assessed as bacterial growth inhibition by broth microdilution assay. The gist of the method: as §1
For assay [3], the system named is Escherichia coli. Briefly: Antibacterial activity against multidrug-resistant Escherichia coli NCTC 13846 assessed as bacterial growth inhibition by broth microdilution assay. The method, boiled down: (§2)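 Broth microdilution MIC. Strains grown overnight on blood agar at 37 °C, colonies suspended in TSB and grown to OD600 0.5. Compounds dissolved in DMSO (6.4 mg mL−1 stock), diluted serially in CAMHB (12.5 μg mL−1 Mg2+, 20 μg mL−1 Ca2+) on polypropylene plates. Final inoculum 10^6 CFU mL−1, 37 °C under gas-permeable membrane. MIC is the lowest concentration with no visible growth, consistent across at least triplicate experiments.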

Assay [4] relates to Klebsiella pneumoniae. The assay can be described thus: Antibacterial activity against Klebsiella pneumoniae ATCC 13883 assessed as bacterial growth inhibition by broth microdilution assay. The gist of the method:
as §1

Assay [5] deals with Klebsiella pneumoniae. The assay can be described thus: Antibacterial activity against Klebsiella pneumoniae JS-123 assessed as bacterial growth inhibition by broth microdilution assay. The gist of the method:
as §1

For assay [6], the system named is Klebsiella pneumoniae. Briefly: Antibacterial activity against Klebsiella pneumoniae NCTC 13443 assessed as bacterial growth inhibition by broth microdilution assay. The gist of the method:
as §1

In assay [7] the test system is Acinetobacter baumannii. The assay can be described thus: Antibacterial activity against Acinetobacter baumannii ATCC 19606 assessed as bacterial growth inhibition by broth microdilution assay. The gist of the method: as §2
Assay [8] relates to Acinetobacter baumannii. The assay can be described thus: Antibacterial activity against Acinetobacter baumannii ATCC 17978 assessed as bacterial growth inhibition by broth microdilution assay. The gist of the method: as §2
The test system of assay [9] is Acinetobacter baumannii. The assay can be described thus: Antibacterial activity against multidrug-resistant Acinetobacter baumannii assessed as bacterial growth inhibition by broth microdilution assay. The method, boiled down:
as §2

In assay [10] the test system is Acinetobacter baumannii. Briefly: Antibacterial activity against Acinetobacter baumannii 2018-006 assessed as bacterial growth inhibition by broth microdilution assay. The method, boiled down:
as §2

Assay [11] deals with Pseudomonas aeruginosa. The assay can be described thus: Antibacterial activity against Pseudomonas aeruginosa ATCC 27853 assessed as bacterial growth inhibition by broth microdilution assay. The gist of the method: as §1
For assay [12], the system named is Pseudomonas aeruginosa. Briefly: Antibacterial activity against Pseudomonas aeruginosa NRZ 08418 assessed as bacterial growth inhibition by broth microdilution assay. The gist of the method:
as §1

Assay [13] deals with Pseudomonas aeruginosa. Briefly: Antibacterial activity against Pseudomonas aeruginosa NRZ 03961 assessed as bacterial growth inhibition by broth microdilution assay. The method, boiled down: as §1

SMILES strings stand for the structures. Values after ≈ are worked out from the molar mass of the structure shown.

For the compound `CC(C)CCSSC[C@@H](N)C(=O)N[C@H](C(=O)N[C@H](CCN)C(=O)N[C@H]1CCNC(=O)[C@H]([C@@H](C)O)NC(=O)[C@H](CCN)NC(=O)[C@H](CCN)NC(=O)[C@H](CC(C)C)NC(=O)[C@@H](Cc2ccccc2)NC(=O)[C@H](CCN)NC1=O)[C@@H](C)O`, the MIC in [1] amounted to 2 µg/mL (≈ 1.71 µM); in [2] it was 0.25 µg/mL (≈ 0.214 µM); in [3], 8 µg/mL (≈ 6.85 µM); in assay [4] it was 0.5 µg/mL (≈ 0.428 µM); in [5], 0.25 µg/mL (≈ 0.214 µM); in [6] it was 0.5 µg/mL (≈ 0.428 µM). Moreover, the MIC was found to be 0.25 µg/mL (≈ 0.214 µM) in assay [7]; 0.25 µg/mL (≈ 0.214 µM) in assay [8]; 0.5 µg/mL (≈ 0.428 µM) in [9]; 0.25 µg/mL (≈ 0.214 µM) in [10]; 1 µg/mL (≈ 0.856 µM) in assay [11]; 2 µg/mL (≈ 1.71 µM) in assay [12]. Also, the MIC in assay [13] amounted to 2 µg/mL (≈ 1.71 µM).
Consider `CC(C)C[C@@H]1NC(=O)[C@@H](Cc2ccccc2)NC(=O)[C@H](CCN)NC(=O)[C@@H](NC(=O)[C@@H](CO)NC(=O)[C@@H](NC(=O)[C@H](N)CSSCc2cccc(Cl)c2)[C@@H](C)O)CCNC(=O)[C@H]([C@@H](C)O)NC(=O)[C@H](CCN)NC(=O)[C@H](CCN)NC1=O`, for which the MIC in [1] turned out to be 2 µg/mL (≈ 1.65 µM); in [2], 0.5 µg/mL (≈ 0.413 µM); in [3], 8 µg/mL (≈ 6.61 µM); in assay [4], 1 µg/mL (≈ 0.827 µM); in [5] it was 0.25 µg/mL (≈ 0.207 µM); in [6] it was 0.5 µg/mL (≈ 0.413 µM). Further, the MIC came out at 0.5 µg/mL (≈ 0.413 µM) in assay [7]; 0.5 µg/mL (≈ 0.413 µM) in assay [8]; 0.5 µg/mL (≈ 0.413 µM) in [9]; 0.5 µg/mL (≈ 0.413 µM) in [10]; 4 µg/mL (≈ 3.31 µM) in assay [11]; 4 µg/mL (≈ 3.31 µM) in assay [12]. Besides, the MIC in [13] was 8 µg/mL (≈ 6.61 µM).
`CC(C)C[C@@H]1NC(=O)[C@@H](Cc2ccccc2)NC(=O)[C@H](CCN)NC(=O)[C@@H](NC(=O)[C@@H](CCN)NC(=O)[C@@H](NC(=O)[C@H](N)CSSCCC2CCCCC2)[C@@H](C)O)CCNC(=O)[C@H]([C@@H](C)O)NC(=O)[C@H](CCN)NC(=O)[C@H](CCN)NC1=O`: the MIC came out at 2 µg/mL (≈ 1.65 µM) in [1]; 0.5 µg/mL (≈ 0.414 µM) in [2]; 4 µg/mL (≈ 3.31 µM) in [3]; 1 µg/mL (≈ 0.827 µM) in [4]; 1 µg/mL (≈ 0.827 µM) in [5]; 1 µg/mL (≈ 0.827 µM) in [6]. The MIC in [7] is 0.5 µg/mL (≈ 0.414 µM); in assay [8], 1 µg/mL (≈ 0.827 µM); in [9], 1 µg/mL (≈ 0.827 µM); in assay [10] it was 0.5 µg/mL (≈ 0.414 µM); in [11], 2 µg/mL (≈ 1.65 µM); in [12], 2 µg/mL (≈ 1.65 µM). Besides, the MIC in assay [13] amounted to 2 µg/mL (≈ 1.65 µM).
`CC(C)C[C@@H]1NC(=O)[C@@H](Cc2ccccc2)NC(=O)[C@H](CCN)NC(=O)[C@@H](NC(=O)[C@H](CN)NC(=O)[C@@H](NC(=O)[C@H](N)CSSCCC2CCCCC2)[C@@H](C)O)CCNC(=O)[C@H]([C@@H](C)O)NC(=O)[C@H](CCN)NC(=O)[C@H](CCN)NC1=O`: the MIC in [1] was found to be 1 µg/mL (≈ 0.837 µM); in [2], 0.5 µg/mL (≈ 0.419 µM); in assay [3], 2 µg/mL (≈ 1.67 µM); in [4], 1 µg/mL (≈ 0.837 µM); in assay [5], 0.5 µg/mL (≈ 0.419 µM); in assay [6], 1 µg/mL (≈ 0.837 µM). Further, the minimal inhibitory concentration (MIC) in assay [7] came to 0.5 µg/mL (≈ 0.419 µM); in [8], 1 µg/mL (≈ 0.837 µM); in assay [9], 1 µg/mL (≈ 0.837 µM); in assay [10], 0.5 µg/mL (≈ 0.419 µM); in assay [11], 2 µg/mL (≈ 1.67 µM); in assay [12] it was 2 µg/mL (≈ 1.67 µM). Besides, the MIC in assay [13] was found to be 2 µg/mL (≈ 1.67 µM).
As to `CC(C)CCSSC[C@@H](N)C(=O)N[C@H](C(=O)N[C@H](CO)C(=O)N[C@H]1CCNC(=O)[C@H]([C@@H](C)O)NC(=O)[C@H](CCN)NC(=O)[C@H](CCN)NC(=O)[C@H](CC(C)C)NC(=O)[C@@H](Cc2ccccc2)NC(=O)[C@H](CCN)NC1=O)[C@@H](C)O`, the MIC in assay [1] is 2 µg/mL (≈ 1.73 µM); in [2], 0.5 µg/mL (≈ 0.433 µM); in assay [3] it was 16 µg/mL (≈ 13.8 µM); in assay [4], 0.5 µg/mL (≈ 0.433 µM); in [5], 0.5 µg/mL (≈ 0.433 µM); in assay [6] it was 1 µg/mL (≈ 0.865 µM). For the same compound, the MIC in [7] was 0.25 µg/mL (≈ 0.216 µM); in assay [8], 0.25 µg/mL (≈ 0.216 µM); in assay [9], 0.5 µg/mL (≈ 0.433 µM); in assay [10], 0.5 µg/mL (≈ 0.433 µM); in [11], 4 µg/mL (≈ 3.46 µM); in assay [12] it was 8 µg/mL (≈ 6.92 µM). For the same compound, in [13], the MIC is 8 µg/mL (≈ 6.92 µM).
As to `CC(C)CCSSC[C@@H](N)C(=O)N[C@H](C(=O)N[C@H](CN)C(=O)N[C@H]1CCNC(=O)[C@H]([C@@H](C)O)NC(=O)[C@H](CCN)NC(=O)[C@H](CCN)NC(=O)[C@H](CC(C)C)NC(=O)[C@@H](Cc2ccccc2)NC(=O)[C@H](CCN)NC1=O)[C@@H](C)O`, the MIC in assay [1] was found to be 2 µg/mL (≈ 1.73 µM); in assay [2] it was 0.5 µg/mL (≈ 0.433 µM); in assay [3], 8 µg/mL (≈ 6.93 µM); in [4], 0.5 µg/mL (≈ 0.433 µM); in [5], 0.5 µg/mL (≈ 0.433 µM); in assay [6] it was 0.5 µg/mL (≈ 0.433 µM). In addition, the minimal inhibitory concentration (MIC) was determined as 0.25 µg/mL (≈ 0.217 µM) in assay [7]; 0.25 µg/mL (≈ 0.217 µM) in assay [8]; 0.25 µg/mL (≈ 0.217 µM) in assay [9]; 0.25 µg/mL (≈ 0.217 µM) in [10]; 1 µg/mL (≈ 0.866 µM) in assay [11]; 4 µg/mL (≈ 3.46 µM) in [12]. Besides, in [13], the MIC is 2 µg/mL (≈ 1.73 µM).
